ChEMBL document CHEMBL4342523, “Discovery and Development of S6821 and S7958 as Potent TAS2R8 Antagonists” (J Med Chem, 2020)
pIC50: −log10 of the molar value. Converted amounts (≈) assume the structure as drawn.

What was measured:
[1] = target: T1, Taste receptor type 2 member 8 (Homo sapiens, UniProt Q9NYW2); experiment: Antagonist activity at recombinant human TAS2R8 stably expressed in cells co-expressing Galpha16gust44 assessed as inhibition of andrographolide-induced intracellular calcium level measured for 100 secs by fluo-4 dye based FLIPR assay; assay type: functional, cell-based
T1 sequence (Q9NYW2 whole entry): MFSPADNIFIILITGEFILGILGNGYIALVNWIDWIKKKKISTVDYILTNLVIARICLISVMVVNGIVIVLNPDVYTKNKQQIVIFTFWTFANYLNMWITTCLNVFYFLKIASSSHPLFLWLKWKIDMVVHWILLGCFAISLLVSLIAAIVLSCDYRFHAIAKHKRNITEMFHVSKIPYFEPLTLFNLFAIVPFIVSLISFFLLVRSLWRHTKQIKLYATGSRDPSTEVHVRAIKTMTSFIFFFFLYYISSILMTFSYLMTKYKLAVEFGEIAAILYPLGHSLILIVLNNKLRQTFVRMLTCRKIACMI
In short: (§1)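 Recombinant cells stably expressing G16t44 chimera and TAS2R8 (clones isolated by limiting dilution), plated 24 h before assay; loaded with fluo-4 in PBS 60 min, washed, rested 15 min in dark at RT. Andrographolide agonist at its EC80, premixed with antagonist and added together; final DMSO 0.5%. Baseline read 10 s, then fluorescence followed 100 s on FLIPR.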

[2] = Solubility of the compound in pH 7.1 buffer measured after 24 hrs; assay type: physicochemical
[3] = Stability of the compound in pH 2.8 buffer assessed as parent compound remaining measured after 24 hrs at 100 degC; assay type: physicochemical; conditions: read-out: Stability
[4] = Stability of the compound in pH 7.1 buffer assessed as parent compound remaining measured after 24 hrs at 100 degC; assay type: physicochemical; conditions: read-out: Stability
[5] = Drug metabolism in pH <6.5 buffer assessed as S6821 formation measured under room temperature
[6] = target: T2, Taste receptor type 2 member 8 (Homo sapiens) (UniProt Q9NYW2); experiment: Antagonist activity at recombinant human TAS2R8 stably expressed in cells co-expressing Galpha16gust44 assessed as inhibition of andrographolide-induced intracellular calcium level at 10 uM measured for 100 secs by fluo-4 dye based FLIPR assay relative to control; assay type: functional, cell-based; in short: as §1
T2 sequence (whole entry): T1 sequence (Q9NYW2 whole entry)

[7] = Ratio of solubility of the compound in pH 7.1 buffer measured after 24 hrs to IC50 for antagonist activity at recombinant human TAS2R8 expressed in cells co-expressing Galpha16gust44 assessed as inhibition of andrographolide-induced intracellular calcium level; assay type: cell-based

Row | SMILES | pIC50 [1] | other results
1 | COc1cncc(C(=O)Nc2cnn(Cc3c(C)noc3C)c2)c1 | 6.10 | 
2 | Cc1noc(C)c1Cn1cc(NC(=O)N(CC(=O)O)Cc2cccc(O)c2)cn1 |  | Drug metabolism [5]: Metabolite detected
3 | CCSc1ncccc1C(=O)Nc1cnn(Cc2c(C)noc2C)c1 | 5.64 | inhibition [6]: 50%
4 | Cc1noc(C)c1Cn1cc(NC(=O)CCCc2ccccc2)cn1 | 6.10 | 
5 | COc1ncccc1C(=O)Nc1cnn(Cc2c(C)noc2C)c1 | 5.96 | 
6 | COc1ccccc1C(=O)Nc1cnn(Cc2c(C)noc2C)c1 | 5.72 | 
7 | Cc1noc(C)c1Cn1cc(N2C(=O)[C@H](C)N(Cc3cccc(O)c3)C2=O)cn1 |  | solubility at 24 h [2]: 60 µM (≈ 23.7 µg/mL); Ratio [7]: 3750; remaining at 24 h [3]: > 99%; remaining at 24 h [4]: 92%
8 | Cc1noc(C)c1Cn1cc(NC(=O)c2ccccn2)cn1 | 5.64 | 
9 | Cc1noc(C)c1Cn1cc(NC(=O)c2ccc3ocnc3c2)cn1 | 5.52 | 
10 | Cc1noc(C)c1Cn1cc(NC(=O)NCc2ccccc2)cn1 | 6.00 | 
11 | Cc1noc(C)c1Cn1cc(N2C(=O)N(Cc3cccc(O)c3)C3(CC3)C2=O)cn1 |  | solubility at 24 h [2]: 31 µM (≈ 12.6 µg/mL); Ratio [7]: 1550; remaining at 24 h [3]: > 99%; remaining at 24 h [4]: 96%
12 | Cc1noc(C)c1Cn1cc(NC(=O)Nc2ccccc2)cn1 | 5.70 | 
13 | Cc1noc(C)c1Cn1cc(N2C(=O)[C@@H](C)N(Cc3cccc(O)c3)C2=O)cn1 |  | solubility at 24 h [2]: 61 µM (≈ 24.1 µg/mL); Ratio [7]: 3390; remaining at 24 h [3]: > 99%; remaining at 24 h [4]: 92%
14 | Cc1noc(C)c1Cn1cc(NS(=O)(=O)c2ccccc2)cn1 | 5.40 | 
15 | Cc1noc(C)c1Cn1cc(NC(=O)Cc2ccccc2)cn1 | 6.10 | 
16 | Cc1noc(C)c1Cn1cc(N2C(=O)CN(CC3CCCO3)C2=O)cn1 (stereo not drawn) | 6.00 | 
17 | Cc1noc(C)c1Cn1cc(N2C(=O)CN(Cc3ccccn3)C2=O)cn1 | 6.00 | 
18 | Cc1noc(C)c1Cn1cc(N2C(=O)CN(Cc3cccc(C(=O)O)c3)C2=O)cn1 | 5.70 | 
19 | Cc1noc(C)c1Cn1cc(N2C(=O)C(=O)N(Cc3ccccc3)C2=O)cn1 | 5.70 | 
20 | Cc1noc(C)c1Cn1cc(N2Cc3ccccc3C2=O)cn1 | 5.05 | 
21 | COc1ccc(C(=O)Nc2cnn(Cc3c(C)noc3C)c2)cc1OC | 6.00 | 
22 | Cc1noc(C)c1Cn1cc(N2C(=O)[C@H](CO)N(Cc3cccc(O)c3)C2=O)cn1 |  | solubility at 24 h [2]: 2480 µM (≈ 1020 µg/mL); Ratio [7]: 57600; remaining at 24 h [3]: 53%; remaining at 24 h [4]: 2%
23 | Cc1noc(C)c1Cn1cc(NC(=O)c2ccccc2)cn1 | 5.70 to 5.77 | 
24 | Cc1noc(C)c1Cn1cc(NC(=O)c2ccccc2O)cn1 | 6.00 | 
25 | Cc1noc(C)c1Cn1cc(N2CCN(Cc3ccccc3)C2=O)cn1 | 6.00 | 
26 | Cc1noc(C)c1Cn1cc(N2C(=O)CNC2=O)cn1 | 6.05 | 

Now from value to compound, other results behind:

Row | pIC50 [1] | SMILES | other results
27 | 6.15 | COc1cccc(C(=O)Nc2cnn(Cc3c(C)noc3C)c2)n1 | 
28 | 7.40 | Cc1noc(C)c1Cn1cc(N2C(=O)CN(Cc3ccc(O)cc3)C2=O)cn1 | 
29 | 6.70 | Cc1noc(C)c1Cn1cc(N2C(=O)CN(Cc3ccccc3)C2=O)cn1 | solubility at 24 h [2]: 70 µM (≈ 25.6 µg/mL); remaining at 24 h [3]: > 99%; remaining at 24 h [4]: 60%
30 | 6.15 | COc1ccc(C(=O)Nc2cnn(Cc3c(C)noc3C)c2)cc1 | 
31 | 7.00 | COc1ccccc1CN1CC(=O)N(c2cnn(Cc3c(C)noc3C)c2)C1=O | solubility at 24 h [2]: 16 µM (≈ 6.33 µg/mL); Ratio [7]: 267
32 | 6.15 | COc1cccc(C(=O)Nc2cnn(Cc3c(C)noc3C)c2)c1 | 
33 | 6.52 | COc1ccc(OC)c(C(=O)Nc2cnn(Cc3c(C)noc3C)c2)c1 | 
34 | 6.52 | Cc1noc(C)c1Cn1cc(N2C(=O)CN(CC3CCCCC3)C2=O)cn1 | 
35 | 7.40 | Cc1noc(C)c1Cn1cc(N2C(=O)N(Cc3cccc(O)c3)C3(CCC3)C2=O)cn1 | solubility at 24 h [2]: 3 µM (≈ 1.26 µg/mL); Ratio [7]: 77; remaining at 24 h [3]: 97%; remaining at 24 h [4]: 98%
36 | 6.52 | Cc1noc(C)c1Cn1cc(NC(=O)c2ccc3[nH]ccc3c2)cn1 | 
37 | 6.40 | Cc1noc(C)c1CN1CC(=O)N(c2cnn(Cc3c(C)noc3C)c2)C1=O | 
38 | 7.00 | CNC(=O)c1cccc(CN2CC(=O)N(c3cnn(Cc4c(C)noc4C)c3)C2=O)c1 | 
39 | 6.70 | Cc1noc(C)c1Cn1cc(N2C(=O)c3ccccc3C2=O)cn1 | solubility at 24 h [2]: 12 µM (≈ 3.87 µg/mL); remaining at 24 h [3]: 3%; remaining at 24 h [4]: 5%
40 | 6.70 | Cc1cc(CN2CC(=O)N(c3cnn(Cc4c(C)noc4C)c3)C2=O)n(C)n1 | 
41 | 6.30 | Cc1noc(C)c1Cn1cc(NC(=O)c2ccc(O)cc2)cn1 | 
42 | 6.40 | Cc1noc(C)c1Cn1cc(NC(=O)c2cccc(O)c2)cn1 | 
43 | 7.00 | COC(=O)c1cccc(CN2CC(=O)N(c3cnn(Cc4c(C)noc4C)c3)C2=O)c1 | 
44 | 7.00 | Cc1noc(C)c1Cn1cc(N2C(=O)CN(Cc3ccccc3F)C2=O)cn1 | solubility at 24 h [2]: 51 µM (≈ 19.6 µg/mL); Ratio [7]: 600
45 | 6.40 | Cc1noc(C)c1Cn1cc(NC(=O)CCc2ccccc2)cn1 | 
46 | 7.00 | Cc1noc(C)c1Cn1cc(N2C(=O)CN(Cc3ccccc3O)C2=O)cn1 | 
47 | 7.00 | Cc1noc(C)c1Cn1cc(N2C(=O)N(Cc3cccc(O)c3)C(C)(CO)C2=O)cn1 (stereo not drawn) | solubility at 24 h [2]: 356 µM (≈ 151 µg/mL); Ratio [7]: 2660; remaining at 24 h [3]: > 99%; remaining at 24 h [4]: 43%
